Results on six molecules are retold here after ChEMBL document CHEMBL3259578, “Novel derivatives of 1-cyclohexyl-4-[3-(5-methoxy-1,2,3,4-tetrahydronaphthalen-1-yl)propyl]piperazine (PB28) with improved fluorescent and σ receptors binding properties” (J Med Chem, 2014).

As a reminder, the Ki is the equilibrium dissociation constant of an inhibitor or competing ligand from its target. Read a high Ki as weaker binding. The term IC50 denotes the concentration needed to halve the response being measured. High values mean a need for much substance, low ones inhibition by little substance.

Activity calls are given as the source filed them. The calls are words filed in the database; no cut-off is given here.

The target in series [1] is Sigma non-opioid intracellular receptor 1 (Cavia porcellus, UniProt Q60492). As to the kind of experiment: Displacement of (+)-[3H]pentazocine from Dunkin guinea pig brain sigma 1 receptor.
Series [2] in a line: Displacement of [3H]DTG from Wistar Hannover rat liver sigma 2 receptor.
The subject of series [3] is MCF7. Kind of series: Cellular uptake in human MCF7 cells at 50 to 100 nM after 20 to 40 mins by spinning disk confocal microscopy. Conditions: mcf7, 0.1 µM. The series is classed as ADME, cell-based. An outline of the steps:
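Live and fixed MCF7 cells imaged by spinning-disk confocal microscopy from 50 nM ligand onward; intracellular fluorescence intensity followed over time after treatment. Excitation 405 nm […], 488 nm (green) or 561 nm (red channel), according to fluorophore.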

The nature of series [4]: Drug uptake in cytoplasm of human MCF7 cells at 100 to 500 nM after 45 mins by spinning disk confocal microscopy. Conditions: mcf7, 0.75 h, 0.5 µM. The series is classed as ADME, cell-based. A digest of the protocol: (§1)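 MCF7 cells seeded in chamber slides 24 h ahead, treated 45 min with 100 or 500 nM ligand, fixed in 2% PFA for 30 min at 37 °C, washed with PBS. Spinning-disk confocal imaging, background-corrected; subcellular localization assessed, nuclear signal from pixel intensity profiles. Excitation 405, 488 or 561 nm depending on fluorophore.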

Series [5] in a line: Drug uptake in perinuclear region of human MCF7 cells at 100 nM after 45 mins by spinning disk confocal microscopy. The series is classed as ADME, cell-based. The following applies: mcf7, 0.75 h, 0.1 µM. An outline of the steps: as §1
Series [6] in a line: Drug uptake in vesicle of human MCF7 cells at 100 to 500 nM after 45 mins by spinning disk confocal microscopy. It is filed as ADME, cell-based. Conditions: mcf7, 0.75 h, 0.5 µM. An outline of the steps:
as §1

The nature of series [7]: Drug uptake in nucleus of human MCF7 cells at 500 nM after 45 mins by spinning disk confocal microscopy. The series is classed as ADME, cell-based. Conditions: mcf7, 0.75 h, 0.5 µM. A digest of the protocol: as §1
Series [8] deals with MCF7. As to the kind of experiment: Cellular uptake in human MCF7 cells at 25 to 100 nmol/L after 45 mins […]. It is filed as ADME, cell-based. Conditions: mcf7, 0.75 h.
For series [9], the system named is MCF7. As to the kind of experiment: Binding affinity to sigma 2 receptor overexpressed in human MCF7 cells assessed as compound internalization by measuring cellular accumulation at 25 nmol/L after 45 mins by flow cytometry in presence of PB28. It is filed as cell-based. (A flow cytometer gives signals particle by particle.)
In series [10] the test system is MCF7. As to the kind of experiment: Binding affinity to sigma 2 receptor overexpressed in human MCF7 cells assessed as compound internalization by measuring cellular accumulation at 25 nmol/L after 45 mins by flow cytometry in presence of cis-1-cyclohexyl-4-[4-(2,6-difluorophenyl)cyclohexyl]piperazine. The series is classed as cell-based.
The subject of series [11] is MCF7. Kind of series: Binding affinity to sigma 2 receptor in human MCF7 cells at 100 nmol/L after 45 mins by FACS analysis in presence of DTG and (+)-pentazocine. The series is classed as cell-based.
Series [12] is described as follows: Displacement of 2-(6-{1-[3-(4-Cyclohexylpiperazin-1-yl)propyl]-1,2,3,4-tetrahydronaphthalen-5-yloxy}hexyl)-5-dimethylamino-1H-isoindole-1,3(2H)-dione from sigma 2 receptor in human MCF7 cells after 45 mins by FACS analysis. It is filed as cell-based. An outline of the steps: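 Intact, nonpermeabilized MCF7 cells incubated with competitor at 0.1 nmol/L–10 μmol/L followed by 100 nmol/L fluorescent σ2 tracer for 45 min at 37 °C. Washed twice with PBS, detached with dissociation solution, resuspended in PBS. Flow cytometry at 530 nm band-pass, 10 000 events; IC50 taken from displacement curve.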

The nature of series [13]: Displacement of [3H]DTG from sigma 2 receptor in human MCF7 cells after 45 mins by FACS analysis. The series is classed as cell-based. Background: Loss of bound radioactivity is the signal in a displacement assay; it reports binding, not function.

Sequence of Sigma non-opioid intracellular receptor 1 (Q60492 whole entry): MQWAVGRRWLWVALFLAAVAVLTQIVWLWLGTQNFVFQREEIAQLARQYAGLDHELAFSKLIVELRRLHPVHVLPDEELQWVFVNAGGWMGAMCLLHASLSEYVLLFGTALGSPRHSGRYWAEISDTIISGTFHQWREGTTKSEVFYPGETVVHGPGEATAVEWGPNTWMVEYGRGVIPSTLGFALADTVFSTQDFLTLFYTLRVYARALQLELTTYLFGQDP

As for `CN(C)c1ccc2c(c1)C(=O)N(CCCCCCOc1cccc3c1CCCC3CCCN1CCN(C3CCCCC3)CC1)C2=O` (stereo not given), the Ki in series [1] stood at 5.37 nM; in [2] it was 6.9 nM. Besides, the Drug uptake entry (in the series on MCF7 [3]; in series [4]; in series [5]; in series [6]; in series [7]; in the series on MCF7 [8]) was “Active” each time. The outcome with MCF7 [9], in the series on MCF7 [10] and in the series on MCF7 [11] was inactive.

For `O=[N+]([O-])c1ccc(NCCCCCCCCCCOc2cccc3c2CCCC3CCCN2CCN(C3CCCCC3)CC2)c2nonc12` (stereo not given), the results for the inhibitory constant (Ki) in series [1] and in series [2] were 258 nM and 31.2 nM, respectively.

In the case of `O=[N+]([O-])c1ccc(NCCCCCCOc2cccc3c2CCCC3CCCN2CCN(C3CCCCC3)CC2)c2nonc12` (stereo not given), the Drug uptake entry (in the series on MCF7 [3]; in series [4]; in series [5]; in series [6]; in series [7]; with MCF7 [8]) was “Active” in each case. The outcome in the series on MCF7 [9] and in the series on MCF7 [10] was inactive.

As to `COc1cccc2c1CCCC2CCCN1CCN(C2CCCCC2)CC1` (stereo not given), the concentration for half-maximal inhibition (IC50) in [12] was 4.27 nM; in series [13], 1.2 nM.

Turning to `Nc1ccc2c3c(cccc13)C(=O)N(CCCCCCOc1cccc3c1CCCC3CCCN1CCN(C3CCCCC3)CC1)C2=O` (stereo not given), the Ki in [1] was found to be 156 nM; in series [2], 6.57 nM. Besides, the Drug uptake result (in the series with MCF7 [3]; in series [4]; in series [5]; in series [6]; in [7]; in the series on MCF7 [8]) was “Active” each time. Besides, the result in the series with MCF7 [9] and in the series on MCF7 [10] was inactive.

As to `CCN(CC)c1ccc2cc(/C=C/C3=[N+](CCCCCC(=O)NCCCCCCOc4cccc5c4CCCC5CCCN4CCN(C5CCCCC5)CC4)c4ccccc4C3(C)C)c(=O)oc2c1.[Br-]` (stereo not given), the inhibition constant Ki in [1] is 235 nM; in series [2] it was 161 nM. In addition, the Drug uptake entry (in the series with MCF7 [3]; in series [4]; in [5]; in series [6]; in [7]) was “Active” each time.
